Most compounds without a hit are left out; they make up all but 2.3% or so of the library.
TWEAK-Fn14 inh: blocks TWEAK-Fn14 interaction in a reporter cell assay; TWEAK-stimulated Fn14 reporter cells, luciferase luminescence, 8 h; inhibition, % at 10 µM; 360,000 tested, 2% active; AID 1159606; in the data active means inhibition above about 50%
FN deposition inh: fibronectin deposition inhibition. AH1F fibroblasts, Alexa488-fibronectin deposition fluorescence, overnight. inhibition, % at 12.6 µM. 350,000 tested, 0.086% active. AID 743247;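 active means mean inhibition across replicates of 30% or more, regardless of how many single replicates reach that level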
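Material: AH1F fibroblast monolayer depositing Alexa488-labelled fibronectin into matrix | Input: 10000 AH1F cells/well | Medium: DMEM plus 2% serum, read in PBS | Reagent: Alexa488-fibronectin, 24 nM final in well | Compound dosing: One dose per compound, pinned | Schedule: 1 h adhesion, overnight exposure | Measured by: Fluorescence at 485 nm excitation, 525 nm emission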
Xi reactivation: activators of X-chromosome reactivation in mouse fibroblasts. XiGFP mouse fibroblasts, % GFP-positive cells imaging, 3 d; cells co-treated with 5-aza-dC sensitizer; scaled so ellipticine positive control = 100%. activation, % at 7.58 µM. 360,000 tested, 0.055% active. AID 743238;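 active means mean normalized replicate activation at least 10% and every replicate at or above 10%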
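Assay system – SV40-immortalized XiGFP fibroblast cells, line 68-5-11 · Buffer or medium – DMEM supplemented with 5-aza-dC as sensitizing agent · Dosing – one concentration, pinned · Benchmarks – positive control ellipticine, 6 µM final · Times – 3 days compound exposure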
LGR2 antag: Drosophila LGR2 receptor signaling inhibition | AID 720647 | HEK293 LGR2, CRE-luciferase, bursicon-stimulated, 4 h | inhibition, % at 9.99 µM | 380,000 tested, 0.35% active;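 active means drop in luminescence signal, shown as inhibition above about 50% in the replicate tests, limit read from the data, passing the limit was not always enough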;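 further: agonist challenge used bursicon conditioned medium at about half maximal strength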
TROY signal inh: TROY signaling inhibition; Q293 LMP1-TROYcd NF-kB luciferase reporter, 4 h; inhibition, % at 10 µM; 360,000 tested, 0.98% active; AID 1347056;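 active means compounds whose plate-normalised and pattern-corrected inhibition of the luciferase reporter signal at the single screening dose is 50% or more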
EWS-Fli block: blocks EWS/Fli oncoprotein-driven transcription; A673 NR0B1-luciferase reporter, viability-normalised; inhibition, % at 12.6 µM; 350,000 tested, 0.67% active; AID 651661;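 active means mean inhibition of at least 50% after viability correction, with every replicate also passing that limit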;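 further: firefly luciferase signal divided by Alamar Blue viability fluorescence both relative to DMSO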
Numbers stand for hits; . = inactive; ? = inconclusive; / = no result given.

SMILES	TWEAK-Fn14 inh	FN deposition inh	Xi reactivation	LGR2 antag	TROY signal inh	EWS-Fli block
O=C1CC(c2ccc(F)cc2)Cc2nc(N3CCN(c4ccccc4)CC3)ncc21 (stereo unspecified)	.	/	/	.	.	/
COc1ccc(C(C)(C)C)cc1NC(=O)CCNC(=O)c1ccco1	91.4	.	.	.	.	.
COc1ccc(-c2n(Cc3ccccc3)c3ccccc3[n+]2Cc2ccccc2)cc1	.	.	.	.	50	.
Cc1ccc(-n2nc3ccc(N)cc3n2)c(C)c1	87	.	.	.	.	.
O=C(Nc1ccn(Cc2ccccc2F)n1)c1ccc(COc2ccccc2Cl)cc1	62	.	/	/	53	/
Cn1cnc(S(=O)(=O)N[C@@H]2CC[C@H](CC(=O)Nc3ccccc3)O[C@@H]2CO)c1	/	.	.	.	/	.
COc1ccc(N2CCN(C(=O)c3ccc(COc4ccc([N+](=O)[O-])cc4)o3)CC2)cc1	50.6	.	.	.	.	/
O=c1c(O)cccc2cc(O)c(O)c(O)c12	78	.	.	.	.	.
O=c1cc(-c2ccc(O)cc2)oc2ccc3ccccc3c12	102	.	.	100	88	89
O=C(NC(=S)NCCO)c1sc2ccccc2c1Cl	.	.	.	.	.	.
COc1cccc(CNCCNC(=O)c2ccco2)c1OC	.	.	/	/	.	/
CCCCC(=NCCc1c(C)[nH]c2ccc(OC)cc12)C1=C(O)CC(c2ccccc2)CC1=O (stereo unspecified)	.	.	.	.	.	55
Cn1cccc1C(=O)NC(=O)COC(=O)C12CC3CC(CC(O)(C3)C1)C2	.	/	/	.	78.8	/
CCC(=NCCc1c(C)[nH]c2ccccc12)C1=C(O)CC(c2ccccc2)CC1=O (stereo unspecified)	.	.	.	.	.	.
CC(C)c1cc(C(=O)N2CCN(C(c3ccccc3)c3ccccc3)CC2)no1	.	.	.	.	60.3	/
Cc1cc(N2CCOCC2)nc2ccc(NC(=S)NCCC(C)C)cc12	.	.	.	.	.	.
O=C1/C(=C\c2ccccc2)CCc2c1[nH]c1ccccc21	.	.	/	/	.	/
CC(C)NC(=O)N(C)C[C@H]1Oc2ccc(NC(=O)CCC(F)(F)F)cc2CC(=O)N([C@H](C)CO)C[C@@H]1C	/	/	.	.	/	.
CC(=O)N1CC=CC1(CC(C)C)C(=O)NCCN1CCOCC1 (stereo unspecified)	83.2	.	.	.	.	.
C[C@@H](NC(=O)C[C@H]1C=C[C@H](NS(=O)(=O)c2cccc(F)c2)[C@@H](CO)O1)c1ccccc1	/	.	.	.	/	.
S=C(Nc1cccc(Cl)c1)Nc1cccc2cnccc12	76	/	/	/	.	/
Cc1cc(/C=C2\SC(=S)N(C)C2=O)c(C)n1-c1ccccc1O	96	.	.	.	61	.
O=S(=O)(c1ccccc1)N1C[C@@H]2[C@H](c3ccccc31)[C@@H](CO)N2Cc1ccccc1	/	/	.	.	/	.
Cc1ccc(F)cc1-c1cc(C(=O)NCc2cc(C(F)(F)F)cc(C(F)(F)F)c2)[nH]n1	.	.	.	.	53	.
O=C(CCCN1C(=O)/C(=C/c2ccccc2Cl)SC1=S)Nc1ccccn1	82	.	.	.	60	/
SMILES	TWEAK-Fn14 inh	FN deposition inh	Xi reactivation	LGR2 antag	TROY signal inh	EWS-Fli block
CNC1=C(N(C(C)=O)c2ccc(Br)cc2)C(=O)c2ccccc2C1=O	91	.	.	.	64	/
CNC(=S)SCCOc1ccccc1	.	.	.	.	.	.
CCC(=O)NC[C@@H]1[C@@H](c2ccc(C3=CCCC3)cc2)[C@@H](CO)N1CC1CC1	/	.	.	.	/	.
CCCCn1c(=N)n(CC(=O)c2ccc(Br)s2)c2ccccc21	.	.	.	.	.	62.9
O=[N+]([O-])c1ccc(Sc2nccn2Cc2ccccc2)c([N+](=O)[O-])c1	69	/	/	.	.	.
COc1ccc(-c2csc(NC(=O)CSc3nc(SC)ns3)n2)cc1	69	.	.	.	54	.
N#C[C@H]1[C@H](c2ccc(C#CC3CCCC3)cc2)[C@H](CO)N1C(=O)Nc1ccc(F)cc1	/	.	.	.	/	.
CC(C)Sc1nc(-c2ccccc2)cc(=O)[nH]1	.	.	/	/	.	/
Cc1cc2nc(-c3ccc(SCc4ccc(C(=O)O)cc4)nc3)[nH]c2cc1C	.	.	.	.	52	.
C[C@H]1CN([C@@H](C)CO)S(=O)(=O)c2ccc(C#Cc3ccncc3)cc2O[C@H]1CN(C)C(=O)C1CCOCC1	/	/	.	.	/	.
COCC(=O)Nc1ccc2c(c1)C(=O)N(C)[C@@H]1CC[C@H](CC(=O)Nc3ccccc3)O[C@@H]1CO2	/	.	.	.	/	.
CC(C)Cc1nc2oc3c(Cl)ncnc3c2c2c1CCC2	90	/	/	.	.	58
CC(C)(C)n1ncc2c(=O)n(Cc3cccc(Cn4cnc5c(cnn5C(C)(C)C)c4=O)c3F)cnc21	82	.	.	.	.	.
Cc1c(C(=O)Nc2ccccc2)cnn1-c1ccccc1	.	.	.	.	.	.
O=C(Oc1ccccc1C(=O)Nc1ccccc1)c1ccccc1Br	.	.	.	/	.	53
Cc1ccc(Cl)cc1N1CCN(C(=O)c2noc(C(C)C)c2[N+](=O)[O-])CC1	.	.	.	.	.	56.2
COc1ccc(-n2c(C)cc(C(=O)COC(=O)c3cc(NC(=O)c4cccs4)c(OC)c(OC)c3)c2C)cc1	.	/	.	.	.	.
O=S(=O)(NC(=NC1CCCCC1)c1ccccc1)c1ccccc1	.	.	.	.	.	.
Cc1ccc(C(NC(=O)NC(C)c2ccccc2)C(Cl)(Cl)Cl)cc1F (stereo unspecified)	55.3	/	/	?	58.4	/
C[n+]1cccc(C(=O)NNC(=O)C23CC4CC(CC(C4)C2)C3)c1	.	.	.	.	52	.
COc1cccc(S(=O)(=O)N[C@H]2C=C[C@@H](CC(=O)NCc3ccc(Cl)cc3)O[C@H]2CO)c1	/	/	.	.	/	.
O=C(Nc1ccc(-c2csc(Nc3ccccc3)n2)cc1)c1cc([N+](=O)[O-])cc(C(F)(F)F)c1	66	.	.	.	.	.
CCO[C@H]1OC(C(=O)NCc2nc3ccccc3[nH]2)=C[C@@H](C2CC2)[C@@H]1CCCO	.	.	.	.	.	61
CC1(C)CC[C@]2(C(=O)O)CC[C@]3(C)C(=CC[C@@H]4[C@@]5(C)CC[C@H](O[C@@H]6O[C@H](C(=O)O)[C@@H](O)[C@H](O[C@@H]7OC[C@H](O)[C@H](O)[C@H]7O)[C@H]6O)C(C)(C)[C@@H]5CC[C@]43C)[C@@H]2C1	.	51	.	?	87	?
Cc1ccccc1Oc1nc2ccccn2c(=O)c1/C=C(\C#N)C(=O)Nc1c(C)n(C)n(-c2ccccc2)c1=O	.	.	.	.	.	/
C[C@H](CO)N1C[C@H](C)[C@@H](CN(C)C(=O)Nc2cccc3ccccc23)Oc2ccc(NC(=O)Cn3cnnn3)cc2C1=O	/	/	.	.	/	.
Cn1c(=O)c2c(nc(NCCNC(=O)c3ccco3)n2Cc2ccccc2)n(C)c1=O	98	.	.	.	.	.
